TRPC4 inh = inhibitors of mouse TRPC4 channel, primary screen, Fluo4 calcium, HEK293 TRPC4beta/mu-opioid cells. B-score at 10 µM. 0.39% of 300,000 active. Short transient receptor potential channel 4 (Mus musculus), Q9QUQ5. DAMGO-evoked Fluo4 calcium flux; stronger effect = lower value. AID 2247, 2010;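 active = B-score over 3 SD under the library average, no early fluorescence shift, positive overall ratio signal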
Target sequence (Q9QUQ5 whole entry, looked up): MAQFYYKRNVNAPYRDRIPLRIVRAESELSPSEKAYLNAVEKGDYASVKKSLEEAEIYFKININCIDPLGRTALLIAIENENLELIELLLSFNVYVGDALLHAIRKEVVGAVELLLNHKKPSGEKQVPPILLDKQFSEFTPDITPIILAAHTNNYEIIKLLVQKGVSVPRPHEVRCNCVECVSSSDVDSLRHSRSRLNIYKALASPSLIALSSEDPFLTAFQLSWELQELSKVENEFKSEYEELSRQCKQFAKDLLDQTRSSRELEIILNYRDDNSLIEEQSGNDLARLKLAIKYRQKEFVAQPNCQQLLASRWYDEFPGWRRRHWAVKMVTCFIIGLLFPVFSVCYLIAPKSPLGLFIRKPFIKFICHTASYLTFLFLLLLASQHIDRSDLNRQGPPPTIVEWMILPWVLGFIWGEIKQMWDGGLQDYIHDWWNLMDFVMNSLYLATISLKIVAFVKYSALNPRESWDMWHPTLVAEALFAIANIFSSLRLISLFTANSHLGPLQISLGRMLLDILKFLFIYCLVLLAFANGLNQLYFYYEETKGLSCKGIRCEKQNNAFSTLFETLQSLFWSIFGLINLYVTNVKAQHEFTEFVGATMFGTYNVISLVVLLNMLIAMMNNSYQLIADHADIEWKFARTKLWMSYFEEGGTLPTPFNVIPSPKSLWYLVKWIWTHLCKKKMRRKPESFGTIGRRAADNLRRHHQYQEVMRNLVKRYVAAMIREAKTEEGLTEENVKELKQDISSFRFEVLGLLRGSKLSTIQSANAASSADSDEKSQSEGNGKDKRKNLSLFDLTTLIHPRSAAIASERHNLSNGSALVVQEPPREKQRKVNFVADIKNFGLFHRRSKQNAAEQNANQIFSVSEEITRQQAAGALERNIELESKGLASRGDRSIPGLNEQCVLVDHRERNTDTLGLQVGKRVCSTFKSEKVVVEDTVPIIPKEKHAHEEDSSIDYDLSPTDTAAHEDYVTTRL
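Assay system: TRPC4beta/mu-opioid receptor HEK293 cell line; compound dosing: single concentration per test compound; detection: Fluo4 Ca2+ flux fluorescence; evaluation: per-well B score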
TRPC6 act = mouse TRPC6 channel activators, primary screen, cell-based, HEK293, membrane potential dye; HEK293-TRPC6 membrane potential dye fluorescence; stronger effect = higher value; Short transient receptor potential channel 6 (Mus musculus), Q61143; 0.13% of 310,000 active; B-score at 10 µM; AID 2550, 2010;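 active = B-score of the integrated fluorescence ratio above library mean plus 3 SD, and starting fluorescence ratio within library mean plus 5 SD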;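 also: higher score means more depolarization so channel activation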
TRPC4 act = activators of mouse TRPC4 channel, primary screen, Fluo4 calcium, HEK293 TRPC4beta/mu-opioid cells; 0.49% of 310,000 active; B-score at 10 µM; Fluo4 calcium fluorescence; stronger effect = higher value;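 active = B-score above 5 SD of library B-scores, and initial fluorescence ratio not above library mean plus 5 SD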;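 also: positive B-score marks a calcium rise read as TRPC4 activation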
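Technique: kinetic Fluo4 calcium fluorescence; Test system: TRPC4beta and mu-opioid receptor HEK293 stable cells; Measure: B-scored integrated calcium fluorescence ratio; Benchmarks: low control buffer alone, high control maximal DAMGO; Schedule: 45 min room-temperature Fluo4 loading, 110 s read.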
TRPC4 PAM = positive allosteric modulators of TRPC4, primary screen, cell-based, mouse TRPC4beta, HEK293 mu-opioid, Fluo-4 calcium; AID 2227, 2009; 0.42% of 310,000 active; B-score at 10 µM; Short transient receptor potential channel 4 (Mus musculus), Q9QUQ5; DAMGO EC20, Fluo-4 Ca2+ flux; stronger effect = higher value;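 active = B-score of calcium response area above 5 SD of library B-scores, with initial fluorescence ratio within 5 SD of library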;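 also: B-score of integrated fluorescence ratio over time as area under calcium response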
TRPC6 inh = mouse TRPC6 channel inhibitors, primary screen, cell-based, HEK293, membrane potential dye | ACh-evoked depolarization; stronger effect = lower value | 1.1% of 310,000 active | AID 2553, 2010 | B-score at 10 µM;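 active = B-score under library mean minus 3 SD, initial fluorescence not abnormally high, positive integrated signal ratio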;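 also: B-score derived from integrated fluorescence ratio over the kinetic read; more negative B-score means stronger inhibition of depolarization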
TRPC4 spec 2 = second selectivity test of TRPC6 inhibitors: effect on mouse TRPC4. shares compounds with TRPC6 inh. AID 2776. HEK293 TRPC4/MOR, membrane potential dye fluorescence; channel activated by saturating DAMGO dose. inhibition, % at 10 µM. 42% of 920 active;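 active = compounds whose fluorescence signal differed from control wells by over 3 SD, either direction, in both duplicate plates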
TRPC4 spec = mouse TRPC4 modulation by TRPC6 hits, confirmation, selectivity assay for TRPC6 inhibitor project, cell-based, HEK293 TRPC4/mu-opioid, membrane potential dye; shares compounds with TRPC6 inh; activity change, negative = inhibition, % at 10 µM; 61% of 920 active; membrane potential fluorescence;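 active = rise or fall in signal beyond 3 SD of buffer-only wells in both replicate plates, either sign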;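 also: integrated kinetic ratio of fluorescence range over baseline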
HEK293 MPD ctr 2-1 = nonspecific membrane potential effects, parental HEK293, confirmation, counter-screen for TRPC6 inhibitor project, cell-based, second counter screen. shares compounds with TRPC6 inh. parental HEK293 membrane potential dye fluorescence; maximal acetylcholine challenge after compound addition. signal change vs control, % at 10 µM. 31% of 920 active;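 active = membrane potential signal moving either way by over 3 SD of the maximum-effect control, in both duplicate plates, meaning non-specific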
HEK293 MPD ctr-1 = membrane potential modulation in parental HEK293, confirmation, counter-screen for TRPC6 inhibitor project, cell-based. shares compounds with TRPC6 inh. parental HEK293 membrane potential dye fluorescence. membrane potential signal change, % at 10 µM. 60% of 920 active. AID 2780, 2010;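 active = membrane potential signal shifting up or down by more than 3 SD of buffer-only wells, on both duplicate plates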
HEK293 MPD ctr-2 = parental HEK293 membrane potential modulation, confirmation, counter-screen for TRPC6 modulator project, cell-based; shares compounds with TRPC6 inh; membrane potential dye fluorescence; 51% of 2,400 active; membrane potential signal change, % at 10 µM;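 active = membrane potential signal moves up or down beyond 5 SD from buffer-only wells, on both duplicate plates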
HEK293 MPD ctr 2-2 = second check of TRPC6 modulator effects in parental HEK293 cells; membrane potential dye fluorescence; after compound, maximal acetylcholine stimulation; shares compounds with TRPC6 inh; inhibition, % at 10 µM; 14% of 2,400 active;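 active = membrane potential signal drops by more than 5 SD from the mean control signal, in both duplicate plates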;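 also: plate controls were acetylcholine ECmax control wells for no effect and buffer only wells for full effect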
TRPC4 ctr mod = TRPC4 modulation by TRPC6 hit compounds, confirmation, selectivity assay for TRPC6 modulator project, cell-based, HEK293 TRPC4/mu-opioid, membrane potential dye, mouse; shares compounds with TRPC6 inh; membrane potential fluorescence; percent change from control (negative = decrease, positive = increase), % at 10 µM; 69% of 2,400 active;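 active = membrane potential signal moved up or down beyond 5 SD of buffer control wells, in both duplicate plates, actives on both sides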;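 also: plate controls were assay buffer wells for no effect and DAMGO maximal-effect wells for full effect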
TRPC4/MOR inh 2 = second check of whether TRPC6 modulators also affect mouse TRPC4. inhibition, % at 10 µM. HEK293 TRPC4/mu-opioid, membrane potential dye fluorescence; stimulated with maximal-effect DAMGO. shares compounds with TRPC6 inh. 55% of 2,400 active. AID 488928;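 active = drop in membrane potential signal beyond 5 SD of the control wells in both duplicate plates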;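 also: TRPC4 counter screen for TRPC6 hits run under conditions tuned for TRPC6 not TRPC4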
TRPC6 inh conf = mouse TRPC6 channel inhibitors, confirmation, HEK293 cells, membrane potential dye, duplicate. shares compounds with TRPC6 inh. AID 488960, 2010. ACh-evoked depolarization. inhibition, % at 10 µM. 43% of 3,300 active;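 active = fluorescence ratio falls more than 5 SD below the full-stimulation control mean, in both duplicate runs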;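 also: integrated fluorescence ratio of peak minus minimum over baseline after agonist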
TRPC6 act confirm = mouse TRPC6 channel activators, confirmation, HEK293 cells, membrane potential dye, duplicate; 11% of 2,800 active; HEK293-TRPC6 membrane potential dye fluorescence, FDSS; activation, % at 10 µM; shares compounds with TRPC6 inh;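 active = ratio signal rise beyond 5 SD above unstimulated control wells' mean, seen in both duplicate runs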;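 also: plate controls were buffer EC0 wells for no effect and acetylcholine ECmax response for full effect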
The depositor's hits bear a star; i = inactive; . = not tested or not shown. In the library only some 2.3% were active in any assay of this set; here they are far more common.

SMILES | TRPC4 inh | TRPC6 act | TRPC4 act | TRPC4 PAM | TRPC6 inh | HEK293 MPD ctr-2 | HEK293 MPD ctr 2-2 | TRPC4 ctr mod | TRPC4/MOR inh 2 | TRPC6 inh conf | TRPC6 act confirm | others
O=C(N/N=C/c1sc2ccccc2c1O)c1ccccc1 | i | i | i | i | i | . | . | . | . | . | .
CC(C)c1ccc(S(=O)(=O)N2CCN(C(=O)C3CC3C)CC2)cc1 (stereo not given) | i | 15.6* | i | i | -10* | i | i | 17.0%* | i | 111.5%* | 145.0%*
Cc1cccc2c(N)c3c(nc12)N(C)CC3 | i | i | i | i | -5.45* | -153.5%* | 91.0%* | -36.5%* | 81.0%* | 77.5%* | i
CCOC(CNC(=O)c1ccc2c(c1)ncn2-c1ccc(F)c(F)c1)OCC | i | i | i | i | i | . | . | . | . | . | .
CCOC(=O)c1c(NC(=O)CSc2nnc(C)c(=O)[nH]2)sc(C)c1-c1ccc(C)cc1 | i | 13.7* | i | i | i | 136.5%* | i | 36.0%* | i | i | 86.0%*
CN(CC(=O)Nc1cccc(F)c1)C(=O)c1ccc(N2CCOCC2)c([N+](=O)[O-])c1 | i | i | i | i | -6.97* | i | i | 91.5%* | 75.5%* | i | i
CC1(C)CC(=O)C2=C(C1)OC(N)=C([N+](=O)[O-])C2c1cccs1 (stereo not given) | i | i | i | i | i | . | . | . | . | . | .
c1ccc(C[n+]2cccc3c4ccccc4ccc32)cc1 | i | i | i | i | -9.66* | -274.5%* | 71.0%* | -46.0%* | 64.5%* | 68.5%* | i
Clc1ccc(Cl)c(OCCCCN2CCNCC2)c1 | i | i | i | 24* | -8.68* | . | . | . | . | i | i | TRPC4 spec 2=57.0%*;TRPC4 spec=-0.3%*;HEK293 MPD ctr 2-1=i;HEK293 MPD ctr-1=3.5%*
Cc1ccc(NC(=O)CN(C)Cc2nc3c(Br)cc(Br)cc3c(=O)[nH]2)cc1 | i | i | i | i | i | . | . | . | . | . | .
CNC(=O)c1cc2c(=O)n3cccc(C)c3nc2n(C(C)C)c1=N | i | i | i | i | -11.6* | -209.0%* | 121.0%* | -40.5%* | 66.0%* | 82.0%* | i
Cc1ccc2ncnc(NCCCN3CCOCC3)c2c1 | i | i | i | i | i | . | . | . | . | . | .
Cc1ccccc1OCCCCCCN1CCNCC1 | i | i | i | 10* | -8.22* | . | . | . | . | i | i | TRPC4 spec 2=53.5%*;TRPC4 spec=1.8%*;HEK293 MPD ctr 2-1=i;HEK293 MPD ctr-1=4.1%*
CN(Cc1cnccn1)C(=O)CC1C(=O)NCCN1Cc1ccc(F)cc1Cl (stereo not given) | i | i | i | i | i | . | . | . | . | . | .
O=C(Nc1ccccc1)c1cc2n(n1)C(C(F)(F)F)CC(C1CC1)N2 (stereo not given) | i | i | i | i | i | . | . | . | . | . | .
O=C(Nc1ccc(Cl)cc1)c1ccc(-n2cncn2)c([N+](=O)[O-])c1 | i | i | i | i | -5.49* | -106.5%* | i | i | 56.0%* | i | i
O=C(Nc1nccs1)c1ccc(-c2ccc(F)c(Cl)c2)o1 | i | i | i | i | i | . | . | . | . | . | .
COc1ccc(OC)c(NC(=O)c2ccc3c(=O)n(CCc4ccccc4)c(=S)[nH]c3c2)c1 | i | i | i | i | i | . | . | . | . | . | .
Cc1cnc(C(=O)N2CCCC(C(=O)c3ccc(Cl)cc3C)C2)cn1 (stereo not given) | i | i | i | i | -5.35* | i | i | 14.5%* | i | 45.5%* | .
CC(C)NC(=O)c1ccc2c(c1)N(CC(=O)Nc1ccccc1F)C(=O)C(C)(C)O2 | i | i | i | i | i | . | . | . | . | . | .
N#Cc1c2ccc(OCC(=O)NCc3ccco3)cc2n2ccccc12 | i | i | i | i | i | . | . | . | . | . | .
O=C(Nc1ccccc1NC(=O)c1c(F)cccc1F)c1c(F)cccc1F | i | i | i | i | -5.82* | i | i | i | i | i | i
C[C@H](N=C1NS(=O)(=O)c2ccccc21)C(=O)OCc1cc([N+](=O)[O-])cc2c1OCOC2 | i | i | i | i | i | . | . | . | . | . | .

Bioassay records as filed in PubChem BioAssay.
